How the values were obtained:
L6 = experiment: Cytotoxicity against rat L6 cells; type: cell-based
Plasmodium falciparum = experiment: Antiplasmodial activity against Plasmodium falciparum K1 in [3H]hypoxanthine incorporation assay; type: functional, organism-based; conditions: K1, 72 h
Procedure, shortened: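 K1 erythrocytic stages in RPMI 1640 without hypoxanthine with AlbuMax, human A⁺ red cells at 2.5% hematocrit, 0.3% parasitemia. Compounds taken from 10 mg/mL DMSO stock, tested as serial doubling dilutions at 37 °C in 4% CO₂/3% O₂/93% N₂. After 48 h, ³H-hypoxanthine (0.5 µCi) added for 24 h more; incorporation by scintillation counting. IC₅₀ from sigmoidal curves.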

[1] = Binding affinity for DNA assessed as thermal melting temperature
Procedure, shortened: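 Thermal melting of poly(dA)·poly(dT): DNA at 40 µM base with compound at 12 µM (ratio 0.3) in MES 0.01 M / EDTA 0.001 M buffer, pH 6.25. A260 followed from 20 to 95 °C at 0.5 °C/min. Value is ΔTm.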

[2] = tested on: Trypanosoma brucei rhodesiense; experiment: Antitrypanosomal activity against Trypanosoma brucei rhodesiense STIB900; type: functional, organism-based
Procedure, shortened: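 Bloodstream forms (10⁴ per well) in MEM with 15% heat-inactivated horse serum, 25 mM HEPES, 2-mercaptoethanol, hypoxanthine. 3-fold serial dilutions from 90 to 0.123 µg/mL, in duplicate. Incubation 72 h at 37 °C, 5% CO₂. Resazurin then added for 2–4 h more. Fluorescence read at ex 536 / em 588 nm.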

[3] = Selectivity index, ratio of IC50 for rat L6 cells to IC50 for Trypanosoma brucei rhodesiense STIB900; type: functional
Procedure, shortened: (§1)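 Ratio of the IC₅₀ on L-6 rat skeletal myoblasts to the parasite IC₅₀. Cytotoxicity measured in RPMI 1640 with L-glutamine and 10% FBS, serial dilutions 90 to 0.123 µg/mL, duplicate. After 72 h, Alamar blue (resazurin) added for 2 h. Fluorescence read at ex 536 / em 588 nm.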

Ferriprotoporphyrin IX [4] = experiment: Inhibition of ferriprotoporphyrin 9 biomineralization; type: functional
Procedure, shortened: (§2)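 β-Hematin formation: hemin chloride (0.5 mg/mL in DMSO) with 0.5 M sodium acetate pH 4.4 and drug dilutions, 37 °C for 18–24 h. Pellet washed with DMSO, dissolved in 0.1 N NaOH, A405 read. Percent inhibition relative to solvent control. IC₅₀ derived, or percent inhibition at 1 mg/mL (highest concentration) given when no IC₅₀.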

[5] = Selectivity index, ratio of IC50 for rat L6 cells to IC50 for Plasmodium falciparum K1; type: functional; procedure, shortened: as §1
Ferriprotoporphyrin IX [6] = experiment: Inhibition of ferriprotoporphyrin 9 biomineralization at 1 mg/ml; type: functional; procedure, shortened: as §2

Structure (SMILES)	IC50 (L6) [µM]	IC50 (Plasmodium falciparum) [µM]	ΔTm [1] [°C]	IC50 [2] [µM]	Ratio IC50 [3]	IC50 (Ferriprotoporphyrin IX [4]) [µM]	Ratio IC50 [5]	inhibition (Ferriprotoporphyrin IX [6]) [%]
Cl.N=C(N)Nc1ccc(NC(=S)Nc2ccc(NC(=N)N)cc2)cc1	15.5	0.607	23	0.538	29	686	26	
N=C(N)Nc1ccc2c(c1)OCCO2	> 391	9		150				
CC(=O)c1ccc(NC(=N)N)cc1	> 421	> 23		155				
N=C(N)Nc1ccc(NC(=S)Nc2ccccc2)cc1	> 225	8.7		1.3				
CC(C)(C)OC(=O)N1CCN(C(=O)OC(C)(C)C)C1=Nc1ccc(Nc2ccc(N=C3N(C(=O)OC(C)(C)C)CCN3C(=O)OC(C)(C)C)cc2)cc1	9.8	0.059		0.048		171	166	
N=C(N)c1ccc(OCCCCCOc2ccc(C(=N)N)cc2)cc1			32.3					
c1ccc(Cc2ccc(NC3=NCCN3)cc2)cc1	73	1.7		4.9				
O=C(c1ccc(NC2=NCCN2)cc1)c1ccc(NC2=NCCN2)cc1	> 214	0.129		2.05		117	>1658	
c1cc2c(cc1NC1=NCCN1)CCC2	> 378	5.3		9.2				
Cc1ccc(NC(=N)N)cc1C	190	12.2		39.9				
N=C(N)Nc1ccc(Cc2ccccc2)cc1	43.9	3.8		15.9				
O=C(Nc1ccccc1)c1ccc(NC2=NCCN2)cc1	> 284	> 15		42.9				
Cc1ccc(NC(=N)N)cc1	> 484	> 27		164				
O=S(=O)(c1ccc(NC2=NCCN2)cc1)c1ccc(NC2=NCCN2)cc1	> 196	5.6	12.1	32.4	>6		>35	
c1ccc(Oc2ccc(NC3=NCCN3)cc2)cc1	167	5.7		5				
N=C(N)Nc1ccc(Oc2ccc(NC(=N)N)cc2)cc1	1.64	0.046	22.1	0.196	8		36	0
c1ccc(Nc2ccc(NC3=NCCN3)cc2)cc1	90.7	0.549		1.2				
c1ccc(NC2=NCCN2)cc1	> 455	> 25		182				
c1cc2c(cc1NC1=NCCN1)Cc1cc(NC3=NCCN3)ccc1-2	83.4	0.0115	44.1	0.0049	17020	491	7252	
CN(C)c1ccc(NC2=NCCN2)cc1	> 324	> 18		46.6				

Structure (SMILES)	IC50 (L6) [µM]	IC50 (Plasmodium falciparum) [µM]	ΔTm [1] [°C]	IC50 [2] [µM]	Ratio IC50 [3]	IC50 (Ferriprotoporphyrin IX [4]) [µM]	Ratio IC50 [5]	inhibition (Ferriprotoporphyrin IX [6]) [%]
CC(=O)c1ccc(NC2=NCCN2)cc1	> 375	5.7		54.6				
c1ccc(Sc2ccc(NC3=NCCN3)cc2)cc1	28.5	1.2		1.9				
N=C(N)Nc1ccc2c(c1)CCC2	73.7	0.95		0.99				
N=C(N)Nc1ccc(N2CCCCC2)cc1	232	7.9		48.6				
CN(C)c1ccc(NC(=N)N)cc1	> 358	> 19		20.1				
N=C(N)Nc1ccc2c(c1)Cc1cc(NC(=N)N)ccc1-2	4.7	0.0023		0.024	196		2043	
COc1ccc(NC(=N)N)cc1OC	> 388	14.8		237				
N=C(N)Nc1ccc(NC(=O)c2ccccc2)cc1	> 309	10.4		122				
N=C(N)Nc1ccc(Sc2ccc(NC(=N)N)cc2)cc1	2.66	0.035	20.1	0.102	26		76	0
CSc1ccc(NC(=N)N)cc1	240	1.3		5.9				
CSc1ccc(NC2=NCCN2)cc1	174	1.7		7.3				
CC(C)(C)OC(=O)N1CCN(C(=O)OC(C)(C)C)C1=Nc1ccc(S(=O)(=O)c2ccc(N=C3N(C(=O)OC(C)(C)C)CCN3C(=O)OC(C)(C)C)cc2)cc1	56.4	0.055		2.6			1025	27
c1cc2c(cc1NC1=NCCN1)OCO2	> 372	> 20		93.5				
CCN(CC)c1ccc(NC2=NCCN2)cc1	> 444	15		40.1				
N=C(N)Nc1ccc(S(=O)(=O)c2ccc(NC(=N)N)cc2)cc1	> 222	0.444	12.8	4.3	>51		>500	
Nc1ccc(NC2=NCCN2)cc1	> 423	15						
N=C(N)Nc1ccc(Cc2ccc(NC(=N)N)cc2)cc1	2.8	0.032	15	0.161	17		88	0
CCOC(CNC(=N)Nc1ccc(Cc2ccc(NC(=N)NCC(OCC)OCC)cc2)cc1)OCC	> 175	0.036	5.3	0.316	>553		>4861	
S=C(Nc1ccccc1)Nc1ccc(NC2=NCCN2)cc1	91.1	3.1		2.6				
O=C(Nc1ccccc1)Nc1ccc(NC2=NCCN2)cc1	> 219	3.4		45.4				

Structure (SMILES)	IC50 (L6) [µM]	IC50 (Plasmodium falciparum) [µM]	ΔTm [1] [°C]	IC50 [2] [µM]	Ratio IC50 [3]	IC50 (Ferriprotoporphyrin IX [4]) [µM]	Ratio IC50 [5]	inhibition (Ferriprotoporphyrin IX [6]) [%]
Cc1ccc(NC2=NCCN2)cc1C	> 398	17.1		49.8				
CCN(CC)c1ccc(NC(=N)N)cc1	78.1	5.7		2.4				
Nc1nc(N)nc(Nc2ccc([As]3SCC(CO)S3)cc2)n1 (stereo unspecified) [MELARSOPROL]		5.5						
O=C(c1ccccc1)c1ccc(NC2=NCCN2)cc1	226	5.2		9.4				
N=C(N)Nc1ccc(C(=O)Nc2ccccc2)cc1	> 309	13.3		87.4				
N=C(N)Nc1ccc(Oc2ccccc2)cc1	59.9	7.9		18.8				
N=C(N)Nc1ccc(Nc2ccccc2)cc1	49.5	1.6		4.8				
N=C(N)Nc1ccc(Nc2ccc(NC(=N)N)cc2)cc1	0.65	0.018	29.6	0.022	30		36	0
CCc1ccc(NC(=N)N)cc1	310	9		45.7				
Cc1ccc(NC2=NCCN2)cc1	> 425	> 23		262				
N=C(N)Nc1ccc(NC(=O)Nc2ccccc2)cc1	> 234	4.1		32.9				
O=C(Nc1ccc(NC2=NCCN2)cc1)c1ccccc1	> 284	> 15		94.7				
c1cc2c(cc1NC1=NCCN1)OCCO2	> 351	> 19		68.4				
N=C(N)Nc1ccc(C(=O)c2ccc(NC(=N)N)cc2)cc1	2.7	0.068	27.6	0.206	13		40	
N=C(N)Nc1ccc(N)cc1	132	> 26		311				
CC(C)(C)OC(=O)/N=C(/NC(=O)OC(C)(C)C)Nc1ccc(Nc2ccc(N/C(=N\C(=O)OC(C)(C)C)NC(=O)OC(C)(C)C)cc2)cc1	3.7	0.077		0.47			48	45
N=C(N)Nc1ccc(C(=O)c2ccccc2)cc1	118	> 18		14.4				
c1cc(N2CCCCC2)ccc1NC1=NCCN1	> 283	12		50.4				
COc1ccc(NC2=NCCN2)cc1OC	> 349	14.8		84.2				
N=C(N)Nc1ccc2c(c1)OCO2	> 417	> 23		146				

Source: ChEMBL document CHEMBL1141653, “New bis(2-aminoimidazoline) and bisguanidine DNA minor groove binders with potent in vivo antitrypanosomal and antiplasmodial activity” (J Med Chem, 2008)
